In PubChem BioAssay AID2539 (The Scripps Research Institute Molecular Screening Center, 2010):
Calls of active or inactive are those of the source.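 How the source made its calls: active means at least 50% inhibition of the cell reactive oxygen species light signal; inactive means the rest.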

What was measured:
Experiment in all cases: inhibition of NOX2, NOX3, NOX4 ROS production, late-stage follow-up, selectivity assay for NOX1 inhibitor project, cell-based, HEK293 transfected, luminol chemiluminescence, powder samples (AID 2539)
[1] = target: NADPH oxidase 4 (Homo sapiens) (UniProt Q9NPH5); conditions: HEK293 transfected NOX2/3/4, luminol ROS chemiluminescence; NOX4; at 10 µM; stronger effect = higher value
Sequence of NADPH oxidase 4 (Homo sapiens) (Q9NPH5 whole entry, looked up): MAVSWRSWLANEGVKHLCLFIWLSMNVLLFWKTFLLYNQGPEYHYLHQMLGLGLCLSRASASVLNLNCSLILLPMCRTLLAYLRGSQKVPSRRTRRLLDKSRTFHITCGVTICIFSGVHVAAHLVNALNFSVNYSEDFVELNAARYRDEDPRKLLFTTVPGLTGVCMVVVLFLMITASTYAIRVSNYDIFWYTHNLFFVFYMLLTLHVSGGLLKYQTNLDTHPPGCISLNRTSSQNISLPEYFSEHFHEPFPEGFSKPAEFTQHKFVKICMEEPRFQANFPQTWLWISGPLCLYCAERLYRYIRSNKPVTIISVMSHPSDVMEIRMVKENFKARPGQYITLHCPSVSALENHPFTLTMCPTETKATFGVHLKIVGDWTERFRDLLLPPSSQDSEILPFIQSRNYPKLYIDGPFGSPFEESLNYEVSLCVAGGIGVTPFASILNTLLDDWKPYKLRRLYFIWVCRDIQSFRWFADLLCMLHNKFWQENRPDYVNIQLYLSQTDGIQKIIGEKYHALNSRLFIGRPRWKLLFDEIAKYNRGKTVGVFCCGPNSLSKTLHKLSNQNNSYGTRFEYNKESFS
How it was run: (§1)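 Test system: transfected HEK/293 cells expressing NOX2, NOX3 or NOX4; Reagent: luminol plus HRP probe; Compound: 10 µM single dose; Incubation: compounds added 16 h post-transfection, 2 h before probe; Signal: ROS chemiluminescence; Replication: each compound tested in triplicate.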

[2] = target: NADPH oxidase 3 (Homo sapiens) (UniProt Q9HBY0); conditions: HEK293 transfected NOX2/3/4, luminol ROS chemiluminescence; NOX3; at 10 µM; stronger effect = higher value
Sequence of NADPH oxidase 3 (Homo sapiens) (Q9HBY0 whole entry, looked up): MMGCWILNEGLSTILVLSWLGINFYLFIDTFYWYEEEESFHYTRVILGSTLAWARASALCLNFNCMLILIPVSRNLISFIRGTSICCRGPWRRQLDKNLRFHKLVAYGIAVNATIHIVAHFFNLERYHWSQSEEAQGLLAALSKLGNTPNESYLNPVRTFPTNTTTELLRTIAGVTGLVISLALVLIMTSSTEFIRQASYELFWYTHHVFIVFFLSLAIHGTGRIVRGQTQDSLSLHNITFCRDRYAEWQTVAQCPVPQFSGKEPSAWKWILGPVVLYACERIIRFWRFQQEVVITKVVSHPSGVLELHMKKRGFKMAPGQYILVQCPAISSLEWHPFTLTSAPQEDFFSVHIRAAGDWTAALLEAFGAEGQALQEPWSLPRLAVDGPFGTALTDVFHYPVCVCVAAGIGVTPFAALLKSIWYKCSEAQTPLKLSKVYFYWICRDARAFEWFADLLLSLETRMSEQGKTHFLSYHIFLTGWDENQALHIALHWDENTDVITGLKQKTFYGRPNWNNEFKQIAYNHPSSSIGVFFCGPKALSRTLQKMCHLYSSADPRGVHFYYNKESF
How it was run: as §1

[3] = target: NADPH oxidase 2 (Homo sapiens) (UniProt P04839); conditions: HEK293 transfected NOX2/3/4, luminol ROS chemiluminescence; NOX2; at 10 µM; stronger effect = higher value
Sequence of NADPH oxidase 2 (Homo sapiens) (P04839 whole entry, looked up): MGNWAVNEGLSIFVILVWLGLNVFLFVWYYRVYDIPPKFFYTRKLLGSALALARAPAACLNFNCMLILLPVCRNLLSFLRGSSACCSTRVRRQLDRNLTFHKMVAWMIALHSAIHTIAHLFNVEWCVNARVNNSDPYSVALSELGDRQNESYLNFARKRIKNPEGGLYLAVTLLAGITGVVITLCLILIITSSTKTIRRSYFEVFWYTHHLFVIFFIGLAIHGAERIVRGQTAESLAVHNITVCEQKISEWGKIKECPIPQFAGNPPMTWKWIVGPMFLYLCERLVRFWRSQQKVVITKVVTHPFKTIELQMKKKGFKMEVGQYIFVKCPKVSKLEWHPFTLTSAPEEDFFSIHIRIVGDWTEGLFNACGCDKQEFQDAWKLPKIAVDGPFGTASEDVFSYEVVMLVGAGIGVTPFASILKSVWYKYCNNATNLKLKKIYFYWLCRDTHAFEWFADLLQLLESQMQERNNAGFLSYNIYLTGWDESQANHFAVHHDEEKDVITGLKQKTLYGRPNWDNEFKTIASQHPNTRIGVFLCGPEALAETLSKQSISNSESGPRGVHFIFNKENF
How it was run: as §1

inhibition [1] | inhibition [2] | inhibition [3] | Compound
25% (inactive) | 25% (inactive) | 6% (inactive) | Cc1cc(Cl)ccc1NC(=S)NNC(=S)Nc1ccc(F)cc1
61% | 61% | -7% (inactive) | COc1cc(-c2nc(-c3ccccc3)c(-c3ccccc3)[nH]2)ccc1O
3% (inactive) | 3% (inactive) | 19% (inactive) | CN(C)c1ccc(/C=N/Nc2c(Cl)cncc2Cl)cc1
3% (inactive) | 3% (inactive) | -3% (inactive) | O=C(Oc1ccccc1N1CCCCC1)c1sc2ccccc2c1Cl
-24% (inactive) | -24% (inactive) | 2% (inactive) | c1ccc2c(c1)Nc1nc3ccccc3nc1N2
52% | 52% | 32% (inactive) | CN(C)c1ccc(NC(=O)Nc2ccc(OCc3ccccc3)cc2)cc1
10% (inactive) | 10% (inactive) | 20% (inactive) | FC(F)(F)c1ccc2c(c1)Nc1ccccc1S2
